Assay results from ChEMBL document CHEMBL4480375, “Synthesis and receptor binding of thiophene bioisosteres of potent GluN2B ligands with a benzo[7]annulene-scaffold” (Medchemcomm, 2019).

Key:
[1] = target: Glutamate receptor ionotropic, NMDA 2B (Homo sapiens, UniProt Q05586+Q13224); assay: Displacement of [3H]-ifenprodil from GluN2B (unknown origin) expressed in L(tk) cells by radio ligand binding assay; assay type: cell-based
Procedure, shortened: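 Mouse L(tk-) cells stably carrying dexamethasone-inducible GluN1a/GluN2B (1:5) were induced for 24 h with 4 μM dexamethasone plus 4 μM ketamine, then sonicated to membranes (about 20 μg protein). […] Filtration and scintillation counting, in duplicate. Ki by Cheng–Prusoff (Kd 7.6 nM), mean ± SEM of n=3.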

[2] = target: T1, Sigma intracellular receptor 2 (Rattus norvegicus, UniProt Q5U3Y7); assay: Displacement of [3H]di-o-tolylguanidine from sigma2 receptor in rat liver membranes measured after 120 mins by scintillation counting analysis; assay type: cell membranes
T1 sequence (Q5U3Y7 whole entry): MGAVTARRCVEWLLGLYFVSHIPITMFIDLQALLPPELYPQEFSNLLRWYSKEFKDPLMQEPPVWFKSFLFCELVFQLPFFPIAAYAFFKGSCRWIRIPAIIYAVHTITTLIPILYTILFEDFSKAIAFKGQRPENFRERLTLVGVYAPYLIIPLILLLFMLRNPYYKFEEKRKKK

[3] = target: Sigma non-opioid intracellular receptor 1 (Cavia porcellus, UniProt Q60492); assay: Displacement of [3H]-(+)-pentazocine from sigma1 receptor in guinea pig brain cortex membranes measured after 120 mins by scintillation counting analysis; assay type: cell membranes
[4] = target: T2, Glutamate receptor ionotropic, NMDA 2B (Homo sapiens, UniProt Q13224); assay: Displacement of [3H]-ifenprodil from GluN2B (unknown origin) expressed in mouse L(tk) cells measured after 120 mins by scintillation counting analysis
[5] = target: T2, Glutamate receptor ionotropic, NMDA 2B; assay: Inhibition of GluN2B (unknown origin)

T2 sequence (Q13224 whole entry): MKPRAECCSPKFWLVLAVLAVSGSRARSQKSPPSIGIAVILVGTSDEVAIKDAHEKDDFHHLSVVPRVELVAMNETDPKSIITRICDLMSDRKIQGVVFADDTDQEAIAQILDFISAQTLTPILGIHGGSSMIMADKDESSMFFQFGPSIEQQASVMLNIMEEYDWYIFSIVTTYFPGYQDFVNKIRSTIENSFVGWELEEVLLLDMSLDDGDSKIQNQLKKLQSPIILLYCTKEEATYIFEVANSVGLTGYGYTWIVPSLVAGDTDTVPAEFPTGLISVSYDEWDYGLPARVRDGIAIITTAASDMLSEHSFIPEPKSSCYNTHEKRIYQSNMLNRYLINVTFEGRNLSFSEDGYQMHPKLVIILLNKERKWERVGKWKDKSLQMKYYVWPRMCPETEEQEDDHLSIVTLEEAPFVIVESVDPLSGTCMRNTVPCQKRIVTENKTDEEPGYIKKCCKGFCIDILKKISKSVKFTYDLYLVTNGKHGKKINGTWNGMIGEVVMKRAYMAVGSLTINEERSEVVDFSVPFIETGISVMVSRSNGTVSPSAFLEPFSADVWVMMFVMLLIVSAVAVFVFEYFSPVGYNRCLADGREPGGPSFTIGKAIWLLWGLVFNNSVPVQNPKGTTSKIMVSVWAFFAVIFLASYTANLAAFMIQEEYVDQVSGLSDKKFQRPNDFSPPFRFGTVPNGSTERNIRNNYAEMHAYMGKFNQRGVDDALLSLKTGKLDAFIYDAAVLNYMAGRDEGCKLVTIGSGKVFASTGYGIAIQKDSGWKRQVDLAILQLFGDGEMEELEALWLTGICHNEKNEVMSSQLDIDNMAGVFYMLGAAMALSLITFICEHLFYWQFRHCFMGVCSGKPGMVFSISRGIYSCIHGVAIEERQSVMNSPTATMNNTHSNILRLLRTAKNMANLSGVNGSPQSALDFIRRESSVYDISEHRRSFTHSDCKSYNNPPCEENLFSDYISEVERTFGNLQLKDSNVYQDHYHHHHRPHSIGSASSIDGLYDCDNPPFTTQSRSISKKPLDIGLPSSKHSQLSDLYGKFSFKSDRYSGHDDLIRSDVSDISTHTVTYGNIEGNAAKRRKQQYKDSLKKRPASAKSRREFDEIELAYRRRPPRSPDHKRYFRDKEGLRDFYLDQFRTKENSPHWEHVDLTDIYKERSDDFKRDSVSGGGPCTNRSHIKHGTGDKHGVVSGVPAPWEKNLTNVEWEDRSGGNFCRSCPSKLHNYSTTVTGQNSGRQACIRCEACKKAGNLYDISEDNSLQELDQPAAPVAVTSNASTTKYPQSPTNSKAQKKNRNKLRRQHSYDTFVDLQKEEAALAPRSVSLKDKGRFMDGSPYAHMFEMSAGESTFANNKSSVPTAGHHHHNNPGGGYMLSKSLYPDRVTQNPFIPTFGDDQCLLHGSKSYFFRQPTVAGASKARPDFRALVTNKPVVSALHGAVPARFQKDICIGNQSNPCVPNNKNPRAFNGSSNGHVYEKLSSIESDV
Chain of Sigma non-opioid intracellular receptor 1 (Q60492 whole entry): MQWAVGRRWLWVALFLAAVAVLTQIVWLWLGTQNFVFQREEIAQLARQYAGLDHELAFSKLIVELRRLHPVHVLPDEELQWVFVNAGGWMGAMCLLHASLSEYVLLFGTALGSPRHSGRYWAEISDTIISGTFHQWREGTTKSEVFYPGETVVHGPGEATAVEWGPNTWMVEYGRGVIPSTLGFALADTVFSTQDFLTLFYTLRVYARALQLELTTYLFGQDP
Chain of Glutamate receptor ionotropic, NMDA 2B (Homo sapiens, UniProt Q05586+Q13224) (Q13224 whole entry, one chain of several): as the sequence (Q13224 whole entry) above

Compound	Ki [1]	Ki [2]	Ki [3]	Ki [4]	Ki [5]
Nc1ccc2c(c1)CCC(NCc1ccccc1)CC2 (stereo unspecified)	0.128 µM	0.77 µM	0.47 µM	0.128 µM	
OC1CC(NCc2ccccc2)CCc2sccc21 (mixture of isomers)		0.606 µM	0.737 µM	0.204 µM	
COc1ccc2c(c1)CC[C@H](NCCCc1ccccc1)C[C@H]2O (relative stereo)		1.1 µM	0.167 µM	0.048 µM	0.048 µM

These reach a lower Ki [2]. Values come first.

Ki [1]	Ki [2]	Ki [3]	Ki [4]	Ki [5]	Compound
	0.05 µM	0.079 µM	0.026 µM		c1ccc(CNC2CCc3ccsc3CC2)cc1 (stereo unspecified)
	0.0092 µM	0.132 µM			COc1ccc2c(c1)CC[C@H](NCCCc1ccccc1)C[C@@H]2O (relative stereo)
